Series [1] in a line: Inhibition of 5'[32P]-labeled 34 base ssDNA binding to recombinant full length human RPA expressed in Escherichia coli cells preincubated for 30 mins followed by labeled DNA addition and measured after 5 mins by electrophoretic mobility shift assay. The essentials:
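Purified heterotrimeric human RPA without tags or modifications, binding to ssDNA read by EMSA. […] IC50 is the mean of at least three independent experiments, reported as mean ± SD.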
(In EMSA bound probe runs differently from free probe, usually more slowly.)

Another series is filed under the species Homo sapiens. Kind of series: Inhibition of 5'[32P]-labeled 34 base ssDNA binding to SUMO-His6-tagged RPA DBD A/B domain (181-432 residues) (unknown origin) expressed in Escherichia coli BL21 (DE3) cells preincubated for 30 mins followed by labeled DNA addition and measured after 5 mins by electrophoretic mobility shift assay.
The test system of a further series is Salmon testes DNA. Kind of series: Displacement of SYBR-green from salmon sperm DNA assessed as DNA intercalation by measuring reduction in fluorescence at 5 to 20 uM after 5 mins by fluorescent intercalator displacement assay. In kind it is nucleic-acid assay. The conditions noted are these: Salmonidae. The essentials: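 Sybr-green intercalator bound to DNA. Displacement was read as a fall in fluorescence across a range of compound concentrations. Doxorubicin served as the positive control.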

Series [2] is described as follows: Drug uptake in human H460 cells at 20 uM incubated for 4 hrs by LC-MS analysis. The following applies: nci-h460, 4 h. The format is ADME, cell-based. The procedure, abridged:
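H460 NSCLC cells. Individual points come from three independent determinations and are reported as mean and SD.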

The nature of series [3]: Aqueous solubility of compound in unbuffered H2O at pH 7 by absorbance spectroscopy based LC-MS analysis. In kind it is physicochemical. The conditions noted are these: buffer. The essentials:
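Aqueous solubility was measured in three independent determinations and reported as mean and SD.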

Series [4] is described as follows: Irreversible inhibition of RPA (unknown origin). Details: species or system Homo sapiens.

Activity calls are given as the source filed them. The rule behind the calls is not given here.

With `CCOc1ccc2cc(C3CC(c4ccc(O)cc4)=NN3C(=O)CCCC(=O)O)c(Cl)nc2c1` (stereo not given), the IC50 in series [1] (read-out: IC50) was over 25 µM.
Turning to `CCOc1ccc2cc(C3CC(c4ccc(-c5ccc(Br)nc5)cc4)=NN3C(=O)CCCC(=O)O)c(Cl)nc2c1` (stereo not given), in series [1] (read-out: IC50), the IC50 was found to be 1 µM. In the series listed under Homo sapiens, the inhibition entry is “Active”. In addition, the inhibition result with Salmon testes DNA is “inactive”.
As to `CCOC(=O)CCCC(=O)N1N=C(c2ccc(I)cc2)CC1c1cc2ccc(OCC)cc2nc1Cl` (stereo not given), in series [1], the half-maximal inhibitory concentration (IC50) entry is recorded as “Not Active”.
As to `CCOc1ccc2cc(C3CC(c4ccc([N+](=O)[O-])cc4)=NN3C(=O)CCCC(=O)O)c(Cl)nc2c1` (stereo not given), the IC50 in series [1] (read-out: IC50) was over 25 µM.
In the case of `CCOc1ccc2cc(C3CC(c4ccc(-c5ccc(F)nc5)cc4)=NN3C(=O)CCCC(=O)NCCCN3CCOCC3)c(Cl)nc2c1` (stereo not given), the IC50 in series [1] (read-out: IC50) came to 2.3 µM. For the same compound, the Drug uptake result in series [2] is reported as “Active”. Moreover, the solubility result in series [3] is recorded as “Soluble”.
For the compound `CCOc1ccc2cc(C3CC(c4ccc(I)cc4)=NN3C(=O)CCCC(=O)NCCN3CCOCC3)c(Cl)nc2c1` (stereo not given), in series [1] (read-out: IC50), the IC50 came to 10.5 µM.
Regarding `CCOc1ccc2cc(C3CC(c4ccc(N)cc4)=NN3C(=O)CCCC(=O)O)c(Cl)nc2c1` (stereo not given), the IC50 in series [1] (read-out: IC50) was 2.3 µM. Moreover, the inhibition entry with Salmon testes DNA was “inactive”.
As to `CCOc1ccc2cc(C3CC(c4ccc(Br)cc4)=NN3C(=O)CCCC(=O)O)c(Cl)nc2c1` (stereo not given), the half-inhibitory concentration (IC50) in series [1] (read-out: IC50) stood at 19.2 µM. In series [3], the solubility result is “Soluble”.
With `CC1(C)[C@@H]2CC[C@@]1(C)[C@H](OC(=O)CBr)C2`, in series [4], the IC50 amounted to 16 µM.
In the case of `CCOc1ccc2cc(C3CC(c4ccc(I)cc4)=NN3C(=O)CCCC(=O)O)c(Cl)nc2c1` (stereo not given), the 50% inhibitory concentration (IC50) in series [1] (read-out: IC50) is 15.3 to 18 µM. Moreover, the Drug uptake entry in series [2] is recorded as “Not Active”. In addition, in series [3], the solubility result is listed as “Soluble”.
For the compound `COc1cccc2c1C(=O)c1c(O)c3c(c(O)c1C2=O)C[C@@](O)(C(=O)CO)C[C@@H]3O[C@H]1C[C@H](N)[C@H](O)[C@H](C)O1`, in the series on Salmon testes DNA, the inhibition entry is “Dose-dependent effect”.
As for `CCOc1ccc2cc(C3CC(c4ccc(I)cc4)=NN3C(=O)CCCC(=O)NCCCN3CCOCC3)c(Cl)nc2c1` (stereo not given), the IC50 in series [1] (read-out: IC50) was 4.9 µM. Also, in series [2], the Drug uptake entry was “Active”. Besides, the solubility result in series [3] is on record as “Soluble”. For the same compound, the inhibition entry in the series with Salmon testes DNA is “inactive”.
In the case of `CCOc1ccc2cc(C3CC(c4ccc(-c5ccc(C(F)(F)F)nc5)cc4)=NN3C(=O)CCCC(=O)O)c(Cl)nc2c1` (stereo not given), the half-inhibitory concentration (IC50) in series [1] (read-out: IC50) came out at 4.3 µM. For the same compound, the solubility entry in series [3] is “Soluble”.
Consider `C=CC(=O)Oc1ccc(C2=NN(C(=O)CCCC(=O)O)C(c3cc4ccc(OCC)cc4nc3Cl)C2)cc1` (stereo not given), for which, in series [1] (read-out: IC50), the IC50 stood at 8.9 µM.
In the case of `CCOc1ccc2cc(C3CC(c4ccc(Br)cc4)=NN3C(=O)CCC(=O)O)c(Cl)nc2c1` (stereo not given), the IC50 in series [1] (read-out: IC50) came out at 38 µM.
In the case of `CCOc1ccc2cc(C3CC(c4ccc(-c5ccc(F)nc5)cc4)=NN3C(=O)CCCC(=O)O)c(Cl)nc2c1` (stereo not given), the concentration for half-maximal inhibition (IC50) in series [1] (read-out: IC50) came to 2.6 µM. In addition, the solubility result in series [3] is on record as “Soluble”.
Take `CCOc1ccc2cc(C3CC(c4ccc(-c5ccc(Cl)nc5)cc4)=NN3C(=O)CCCC(=O)O)c(Cl)nc2c1` (stereo not given): the IC50 in series [1] (read-out: IC50) is 1.6 µM. The Drug uptake result in series [2] is listed as “Active”. Also, in the series listed under Homo sapiens, the inhibition result is “Active”. Besides, the solubility entry in series [3] is “Soluble”. Besides, in the series on Salmon testes DNA, the inhibition result was “inactive”.
For `CCOc1ccc2cc(C3CC(c4ccc(-c5ccc(N6CCOCC6)cc5)cc4)=NN3C(=O)CCCC(=O)O)c(Cl)nc2c1` (stereo not given), the IC50 in series [1] (read-out: IC50) amounted to 3.1 µM. Moreover, in the series listed under Homo sapiens, the inhibition entry is “Active”.
As to `CCOc1ccc2cc(C3CC(c4ccc(I)cc4)=NN3C(=O)CCCC(=O)N3CCOCC3)c(Cl)nc2c1` (stereo not given), in series [1] (read-out: IC50), the 50% inhibitory concentration (IC50) was determined as 6.6 µM.
As to `CCOc1ccc2cc(C3CC(c4ccc(-c5ccoc5)cc4)=NN3C(=O)CCCC(=O)O)c(Cl)nc2c1` (stereo not given), the IC50 in series [1] (read-out: IC50) came out at 6.7 µM.
For the compound `CC1(C)[C@@H]2CC[C@@]1(C)[C@H](OC(=O)CI)C2`, in series [4], the IC50 is 10 µM.
As to `CCOc1ccc2cc(C3CC(c4ccc(-c5ccc(C(F)(F)F)nc5)cc4)=NN3C(=O)CCCC(=O)NCCCN3CCOCC3)c(Cl)nc2c1` (stereo not given), the IC50 in series [1] (read-out: IC50) came to 5.8 µM. Moreover, the Drug uptake result in series [2] is “Active”. In addition, the solubility result in series [3] is given as “Soluble”.
With `CCOc1ccc2cc(C3CC(c4ccc(Br)cc4)=NN3C(=O)CCCC(=O)NCCCN3CCOCC3)c(Cl)nc2c1` (stereo not given), the 50% inhibitory concentration (IC50) in series [1] (read-out: IC50) was 10 µM. Also, the solubility result in series [3] is recorded as “Soluble”.
Consider `CCOc1ccc2cc(C3CC(c4ccc(-c5cnoc5)cc4)=NN3C(=O)CCCC(=O)O)c(Cl)nc2c1` (stereo not given), for which, in series [1] (read-out: IC50), the half-inhibitory concentration (IC50) was found to be 1.7 µM. The inhibition entry in the series listed under Homo sapiens was “Active”.
Consider `CCOc1ccc2cc(C3CC(c4ccc(-c5ccco5)cc4)=NN3C(=O)CCCC(=O)O)c(Cl)nc2c1` (stereo not given), for which the half-maximal inhibitory concentration (IC50) in series [1] (read-out: IC50) was 2.1 µM. For the same compound, in the series listed under Homo sapiens, the inhibition entry is “Active”. The inhibition entry with Salmon testes DNA was “inactive”.
Turning to `CCOc1ccc2cc(C3CC(c4ccc(OC(=O)N5CCOCC5)cc4)=NN3C(=O)CCCC(=O)O)c(Cl)nc2c1` (stereo not given), in series [1] (read-out: IC50), the concentration for half-maximal inhibition (IC50) was over 25 µM.
Consider `CCOc1ccc2cc(C3CC(c4ccc(-c5ccc(Cl)nc5)cc4)=NN3C(=O)CCCC(=O)NCCCN3CCOCC3)c(Cl)nc2c1` (stereo not given), for which the IC50 in series [1] (read-out: IC50) stood at 4 µM. The Drug uptake entry in series [2] was “Active”. In series [3], the solubility result is “Soluble”. Besides, in the series with Salmon testes DNA, the inhibition entry is “inactive”.
With `CCOc1ccc2cc(C3CC(c4ccc(I)cc4)=NN3c3cccc(C(=O)O)c3)c(Cl)nc2c1` (stereo not given), the IC50 result in series [1] is listed as “Not Active”.

As a reminder, the IC50 is the point on the concentration scale where inhibition reaches its midpoint.

For the origin of these results see ChEMBL document CHEMBL4616692, “Structure-Guided Optimization of Replication Protein A (RPA)-DNA Interaction Inhibitors” (ACS Med Chem Lett, 2020).
